From PubChem
Vif imaging – inhibitors of HIV Vif. HEK293T cells, Vif self-association by quenched fluorescence, imaging, 24 h. 340,000 compounds, 0.35% hits. inhibition, % at 7.49 µM. AID 602346; in the data active means inhibition above about 50%, passing the limit was not always enough
miR122 inh – miR-122 inhibition in Huh7 cells | 340,000 compounds, 0.3% hits | Huh7 miR-122 Renilla luciferase sensor, 48 h; neutral wells = 0, positive control = 100 | activation (reporter increase), % at 12.5 µM;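 active means mean replicate activation score at least 90 and every replicate individually at or above 90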;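 further: higher luciferase means less miR-122 activity so hits act as miR-122 inhibitors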
rRNA inh HTS – inhibits bacterial ribosomal RNA function over humanized ribosomes; 350,000 compounds, 1.6% hits; GFP signal change (wild-type ribosome), % (test concentration not listed); E. coli WT GFP vs humanized-ribosome RFP mutants, fluorescence, 24 h; stronger effect = lower value; DMSO median 0, no signal -100;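 active means significant combined selectivity score with lowered wild-type GFP, culture density cut under 30%, mutant RFP and density less affected; inactive means any of these conditions unmet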
HIV Env fusion – blocks HIV Env-driven cell-cell fusion | HeLa-JRFL Env/CEM21 cell fusion, luciferase | inhibition, % at 12.3 µM | 360,000 compounds, 1.1% hits | AID 651610;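 active means mean replicate inhibition score of at least 50 and every replicate individually at or above 50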;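 further: 0% = plate neutral controls and 100% = maraviroc near 300 nM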
S100A4 inh HTS – inhibitors of human S100A4 binding to myosin IIA peptide | S100A4/TAMRA-MyoIIA peptide fluorescence polarization | inhibition, % at 10.7 µM | 360,000 compounds, 0.14% hits | AID 652163 | P26447;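 active means mean inhibition of at least 70% across replicates, with every replicate also reaching that level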
Target sequence (P26447 whole entry, looked up): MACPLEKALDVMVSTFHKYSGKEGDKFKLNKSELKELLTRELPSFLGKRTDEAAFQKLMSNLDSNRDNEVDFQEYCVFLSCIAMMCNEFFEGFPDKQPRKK
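Material: S100A4 monomer protein / Buffer or medium: 50 mM HEPES pH 7.2, 10 mM CaCl2, 100 mM KCl / Times: 5 min incubation before reading / Benchmarks: neutral control DMSO, positive control TFP / Reagent: labelled myosin peptide probe, 5 nM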
FN deposit inh – fibronectin deposition inhibition | AH1F fibroblasts, Alexa488-fibronectin deposition fluorescence, overnight | AID 743247 | 350,000 compounds, 0.086% hits | inhibition, % at 12.6 µM;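 active means mean inhibition across replicates of 30% or more, regardless of how many single replicates reach that level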;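 further: positive control wells lacked labelled fibronectin entirely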
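test system = AH1F fibroblasts assembling fluorescent fibronectin matrix | quantity = 10000 AH1F cells per well | buffer or medium = DMEM plus 2% serum, read in PBS | doses = single dose, pinned | incubation = 1 h cell attachment, overnight exposure to compound and label | detection = fluorescence at 485 nm excitation, 525 nm emission | read-out basis = inhibition from reduced deposited-fibronectin fluorescence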
The depositor's hits bear a star; [ ] = another dose, or the depositor's remark. Most compounds without a hit are left out; they make up all but 2.6% or so of the library.

For CC(C)n1c(C(=O)OCC(=O)NCc2ccc3c(c2)OCO3)cc2occc21 the results were Vif imaging -1.
C[C@@H]1CN([C@@H](C)CO)C(=O)c2cc(NC(=O)CCCCCC(=O)Nc3ccccc3N)ccc2O[C@H]1CN(C)C(=O)Nc1cccc2ccccc12 was read as rRNA inh HTS -3 and S100A4 inh HTS -6.
`Clc1ccccc1-c1nc2nc3ccccc3nc2n1-c1ccc2c(c1)OCO2` gave Vif imaging -10, miR122 inh 2, rRNA inh HTS -26*, HIV Env fusion -46, S100A4 inh HTS -3 and FN deposit inh -7.
O=S(=O)(N1CCCCC1)N1CCN(CC(O)COc2ccc3cc(Br)ccc3c2)CC1 (stereo unspecified) was read as Vif imaging -13, miR122 inh -22, HIV Env fusion 63* and FN deposit inh 5.
Screening C[C@H](CO)N1C[C@H](C)[C@@H](CN(C)Cc2ccccc2)Oc2ncc(/C=C/c3ccccc3)cc2C1=O returned miR122 inh 3[16.7 µM], rRNA inh HTS 0, HIV Env fusion 5[16.7 µM], S100A4 inh HTS 13 and FN deposit inh 12.
Cc1noc(C)c1NC(=O)N(C)C[C@@H]1Oc2ccc(NS(=O)(=O)c3ccccc3)cc2C(=O)N([C@@H](C)CO)C[C@H]1C was read as miR122 inh 7[16.7 µM], rRNA inh HTS 0, HIV Env fusion -12[16.7 µM] and S100A4 inh HTS -16.
`Cc1ccc(C(=O)Nc2ccccc2C(=O)O)cc1S(=O)(=O)NC1CCCCC1` gave Vif imaging -6, miR122 inh 72, rRNA inh HTS -23, HIV Env fusion 2 and S100A4 inh HTS 3.
Screening CC[C@]12c3[nH]c4ccc(OC)cc4c3CCN1C(=O)C(CC(=O)NCC13CC4CC(CC(C4)C1)C3)C[C@@H]2C(=O)N1CCN(C(=O)C2CC2)CC1 (stereo partly specified) returned Vif imaging -3, miR122 inh -1, rRNA inh HTS 4, HIV Env fusion 70*, S100A4 inh HTS -1 and FN deposit inh 0.
Screening O=c1c2cc(N3CCOCC3)ccc2[nH]c(=S)n1Cc1ccc(Cl)cc1 returned Vif imaging 6, miR122 inh 13, HIV Env fusion -36 and FN deposit inh 41*.
`CS(=O)(=O)N1CC2CCCN2c2cc(C(F)(F)F)ccc21` (stereo unspecified) gave Vif imaging 26, miR122 inh 11, rRNA inh HTS -33, HIV Env fusion -8, S100A4 inh HTS 1 and FN deposit inh -8.
For O=S(=O)(c1ccc(Cl)cc1)N1CCC2(CC1)OCCN2S(=O)(=O)c1cccs1 the results were Vif imaging -10, miR122 inh 135*, rRNA inh HTS 1, HIV Env fusion 24, S100A4 inh HTS 7 and FN deposit inh 3.
For O=C(Nc1ccc2c(c1)OCO2)c1ccc([N+](=O)[O-])cc1[N+](=O)[O-] the results were Vif imaging -2, rRNA inh HTS -19*, HIV Env fusion -13, S100A4 inh HTS -4 and FN deposit inh -4.
Screening COc1cc(C(=O)N/N=C(\Cc2ncc[nH]2)c2ccccc2)cc(OC)c1OC returned Vif imaging 9, rRNA inh HTS -32*, HIV Env fusion 2, S100A4 inh HTS -1 and FN deposit inh 3.
For COCC(=O)Nc1ccc2c(c1)C(=O)N(C)[C@H]1CC[C@@H](CC(=O)O)O[C@H]1CO2 the results were miR122 inh 262*[16.7 µM], rRNA inh HTS 6, HIV Env fusion -26[16.7 µM] and FN deposit inh 10.
For O=S(=O)(Nc1ccc(-c2nc3cccnc3s2)cc1)c1cc(F)ccc1F the results were Vif imaging -4, miR122 inh 10, rRNA inh HTS -20*, HIV Env fusion -5, S100A4 inh HTS -1 and FN deposit inh 2.
`NNC(=O)c1ccc2nc(-c3ccc(Br)cc3)cn2c1` gave Vif imaging 9, miR122 inh 2, rRNA inh HTS -28*, HIV Env fusion -44 and S100A4 inh HTS -6.
`CCCNC(=O)N[C@H]1CC[C@@H](CCn2cc(C3CC3)nn2)O[C@H]1CO` gave rRNA inh HTS -1, HIV Env fusion 13[16.7 µM], S100A4 inh HTS 16 and FN deposit inh -1.
Screening COc1ccc2nc(Nc3ccc4c(c3)OCO4)sc2c1 returned Vif imaging 53*, miR122 inh 5, HIV Env fusion -76 and FN deposit inh -1.
`CCCNC(=O)Nc1ccc2c(c1)OC[C@H](C)N(CCC(F)(F)F)C[C@@H](C)[C@H](OC)CN(C)C2=O` gave rRNA inh HTS -6, HIV Env fusion -28[16.7 µM], S100A4 inh HTS 2 and FN deposit inh -7.
For COc1ccc(NC(=O)Nc2cccc3c2O[C@@H](CN(C)C(=O)Nc2ccc(C(F)(F)F)cc2)[C@@H](C)CN([C@@H](C)CO)C3=O)cc1 the results were miR122 inh -4[16.7 µM], rRNA inh HTS -15 and HIV Env fusion -40[16.7 µM].
`CCOC(=O)CN(C(=O)CSc1nnc(CNc2ccc(C)cc2C)o1)c1ccccc1` gave Vif imaging 4, miR122 inh -5, rRNA inh HTS -23*, HIV Env fusion 13 and S100A4 inh HTS -6.
Screening Fc1ccccc1CNc1cc(Cl)cc(Cl)c1 returned Vif imaging 119*, miR122 inh 5, HIV Env fusion 31 and FN deposit inh 4.
Screening COc1cccc(NC(=O)N(C)C[C@H]2Oc3ncc(/C=C/c4ccccc4)cc3C(=O)N([C@@H](C)CO)C[C@H]2C)c1 returned miR122 inh -22[16.7 µM], rRNA inh HTS -6, HIV Env fusion 0[16.7 µM] and S100A4 inh HTS 14.
Cc1ccccc1S(=O)(=O)N1CC[C@@H]2[C@@H](CO)Nc3ccc(-c4ccccc4F)cc3[C@@H]21 was read as miR122 inh 27[16.7 µM], rRNA inh HTS -11, S100A4 inh HTS 4 and FN deposit inh -9.
C[C@@H]1C(=O)NCCC=CC[C@H](C)Oc2ccccc2C(=O)N1C (mixture of isomers) was read as rRNA inh HTS 4 and FN deposit inh -1.
`CN(C)NC(=S)Nc1ccc2nc(-c3ccccn3)c(-c3ccccn3)nc2c1` gave Vif imaging 18, miR122 inh 1, HIV Env fusion -26 and FN deposit inh 4.
`Cc1c(CCCl)c(Cl)n2c(nc3ccccc32)c1C#N` gave Vif imaging 61*, rRNA inh HTS 2, HIV Env fusion -393 and S100A4 inh HTS -1.
